Test results: ChEMBL document CHEMBL1914352, “Design, synthesis, docking, and biological evaluation of novel diazide-containing isoxazole- and pyrazole-based histone deacetylase probes” (J Med Chem, 2011)
Each block holds one compound with its values, some of them ahead of it. Calls of active or inactive are those of the source. The calls are words filed in the database; no cut-off is given here.

Tests used:
Histone deacetylase 8 = target: T1, Histone deacetylase 8 (Homo sapiens, UniProt Q9BY41); test: Inhibition of human recombinant HDAC8 using Fluor de Lys as substrate
T1 sequence (Q9BY41 whole entry): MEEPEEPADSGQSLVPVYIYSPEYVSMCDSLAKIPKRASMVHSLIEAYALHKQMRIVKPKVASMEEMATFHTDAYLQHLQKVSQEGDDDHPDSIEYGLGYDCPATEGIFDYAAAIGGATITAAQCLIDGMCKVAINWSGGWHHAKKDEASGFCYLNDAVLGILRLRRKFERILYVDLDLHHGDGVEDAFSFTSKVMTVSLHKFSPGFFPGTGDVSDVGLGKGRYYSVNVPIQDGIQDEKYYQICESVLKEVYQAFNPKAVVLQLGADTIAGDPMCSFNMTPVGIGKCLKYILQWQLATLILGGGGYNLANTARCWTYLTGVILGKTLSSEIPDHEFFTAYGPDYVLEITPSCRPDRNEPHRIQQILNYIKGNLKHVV

[1] = target: Histone deacetylase 3/Nuclear receptor corepressor 2 (HDAC3/NCoR2) (Homo sapiens, UniProt O15379); test: Inhibition of human recombinant HDAC3/NCoR2 using fluorophore-conjugated substrate Boc-L-Lys(Ac)-AMC; format: protein-complex assay
SH-SY5Y [2] = test: Neuroprotective activity against LY294002-induced stress in retinoic acid-differentiated human SH-SY5Y cells assessed as cell survival at 0.5 to 20 uM; format: functional, cell-based
How it was run: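 SH-SY5Y cells pre-differentiated with retinoic acid, seeded at 2×10^4 cells/well in 1% FBS medium with 5 µM retinoic acid. After 24 h, medium changed to phenol red free 1% FBS medium with 5 µM retinoic acid plus vehicle (DMSO) or 0.5–50 µM inhibitor (final), with or without 100 µM LY294002. Viability by XTT after 24 h. Expressed as percent survival relative to vehicle, four replicates ± SD. Analysed by one-way ANOVA with Dunnett's test.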

HepG2 [3] = test: cells; format: functional, cell-based; conditions: Homo sapiens, HepG2, 72 h
HeLa [4] = test: cells; format: functional, cell-based; conditions: Homo sapiens, 72 h
SH-SY5Y [5] = test: cells; format: functional, cell-based; conditions: Homo sapiens, 48 h
HeLa [6] = test: cells; format: functional, cell-based; conditions: Homo sapiens, 24 h
SH-SY5Y [7] = test: cells; format: functional, cell-based; conditions: Homo sapiens, 72 h
SH-SY5Y [8] = test: cells; format: functional, cell-based; conditions: Homo sapiens, 24 h
SH-SY5Y [9] = test: Cytotoxicity against retinoic acid-differentiated human SH-SY5Y cells assessed as cell survival at 20 uM; format: cell-based
How it was run: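 SH-SY5Y cells are differentiated for 7–8 days in 1% FBS medium with 10 µM retinoic acid, then seeded at 2×10^4 cells/well in 1% FBS medium with 5 µM RA. After 24 h they go into phenol-red-free 1% FBS/RA medium with DMSO or 0.5–50 µM inhibitor, without or with 100 µM LY294002, for 24 h. Readout: XTT viability as % survival vs vehicle, four replicates ± SD, one-way ANOVA with Dunnett.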

HepG2 [10] = test: cells; format: functional, cell-based; conditions: Homo sapiens, HepG2, 48 h
HeLa [11] = test: cells; format: functional, cell-based; conditions: Homo sapiens, 48 h
HepG2 [12] = test: cells; format: functional, cell-based; conditions: Homo sapiens, HepG2, 24 h
HepG2 [13] = test: Induction of apoptosis in human HepG2 cells assessed as cleavage of caspase 3 at 1 to 10 uM after 14 hrs by Western blot analysis; format: functional, cell-based
How it was run: (§1)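 HepG2 cells are seeded at 2.7×10^5 cells/well in D7 medium (DMEM, 7% FBS), refed after 24 h, and after 1 h at 37 °C treated with DMSO or 1, 5 or 10 µM inhibitor. Lysis is in ice-cold 1% CHAPSO buffer (50 mM Hepes pH 7.4), 45 min at 4 °C. Immunoblots are probed for cleaved caspase 3 Asp175, acetyl-Lys373 p53, total p53 and GAPDH, detected by chemiluminescence, with band densitometry.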

HepG2 [14] = test: Induction of apoptosis in human HepG2 cells assessed as hyperacetylation of p53 after 24 hrs by Western blot analysis; format: functional, cell-based; how it was run: as §1
HepG2 [15] = test: Induction of apoptosis in human HepG2 cells assessed as hyperacetylation of p53 at 1 to 10 uM by Western blot analysis; format: functional, cell-based; how it was run: as §1
HepG2 [16] = test: Induction of apoptosis in human HepG2 cells assessed as cleavage of caspase 3 at 1 to 10 uM after 24 hrs by Western blot analysis; format: functional, cell-based; how it was run: as §1
[17] = target: Matrix metalloproteinase-14 (Homo sapiens, UniProt P50281); test: Inhibition of MMP14
Stromelysin-1 = Stromelysin-1 (Homo sapiens, UniProt P08254); test: Inhibition of MMP3
[18] = target: T2, Histone deacetylase (Homo sapiens) (UniProt Q13547+O15379+Q9UBN7+Q92769+Q9UQL6+Q8WUI4+Q9BY41+Q96DB2+P56524+Q9UKV0+Q969S8); test: Inhibition of HDAC in retinoic acid-differentiated human SH-SY5Y cells assessed as increase in histone H4 acetylation at 1 uM after 24 hrs by Western blot analysis in presence of 100 uM LY294002; format: cell-based
[19] = target: T2, Histone deacetylase (Homo sapiens); test: Inhibition of HDAC in retinoic acid-differentiated human SH-SY5Y cells assessed as increase in histone H4 acetylation at 1 uM after 24 hrs by Western blot analysis; format: cell-based

Histone deacetylase 3/Nuclear receptor corepressor 2 (HDAC3/NCoR2), sequence (O15379 whole entry): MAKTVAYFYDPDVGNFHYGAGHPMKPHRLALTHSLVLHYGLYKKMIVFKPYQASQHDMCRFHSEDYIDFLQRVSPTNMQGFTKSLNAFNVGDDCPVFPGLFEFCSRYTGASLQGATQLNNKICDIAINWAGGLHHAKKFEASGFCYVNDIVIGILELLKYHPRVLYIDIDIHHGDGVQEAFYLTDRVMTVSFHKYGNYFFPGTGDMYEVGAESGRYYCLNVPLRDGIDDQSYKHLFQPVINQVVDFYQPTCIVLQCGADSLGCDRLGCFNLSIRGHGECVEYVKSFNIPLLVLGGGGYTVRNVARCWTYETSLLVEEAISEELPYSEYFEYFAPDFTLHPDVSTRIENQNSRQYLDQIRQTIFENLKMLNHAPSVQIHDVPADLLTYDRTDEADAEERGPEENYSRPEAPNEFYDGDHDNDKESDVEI
Histone deacetylase 3/Nuclear receptor corepressor 2 (HDAC3/NCoR2), sequence (Q9Y618 whole entry, further chain): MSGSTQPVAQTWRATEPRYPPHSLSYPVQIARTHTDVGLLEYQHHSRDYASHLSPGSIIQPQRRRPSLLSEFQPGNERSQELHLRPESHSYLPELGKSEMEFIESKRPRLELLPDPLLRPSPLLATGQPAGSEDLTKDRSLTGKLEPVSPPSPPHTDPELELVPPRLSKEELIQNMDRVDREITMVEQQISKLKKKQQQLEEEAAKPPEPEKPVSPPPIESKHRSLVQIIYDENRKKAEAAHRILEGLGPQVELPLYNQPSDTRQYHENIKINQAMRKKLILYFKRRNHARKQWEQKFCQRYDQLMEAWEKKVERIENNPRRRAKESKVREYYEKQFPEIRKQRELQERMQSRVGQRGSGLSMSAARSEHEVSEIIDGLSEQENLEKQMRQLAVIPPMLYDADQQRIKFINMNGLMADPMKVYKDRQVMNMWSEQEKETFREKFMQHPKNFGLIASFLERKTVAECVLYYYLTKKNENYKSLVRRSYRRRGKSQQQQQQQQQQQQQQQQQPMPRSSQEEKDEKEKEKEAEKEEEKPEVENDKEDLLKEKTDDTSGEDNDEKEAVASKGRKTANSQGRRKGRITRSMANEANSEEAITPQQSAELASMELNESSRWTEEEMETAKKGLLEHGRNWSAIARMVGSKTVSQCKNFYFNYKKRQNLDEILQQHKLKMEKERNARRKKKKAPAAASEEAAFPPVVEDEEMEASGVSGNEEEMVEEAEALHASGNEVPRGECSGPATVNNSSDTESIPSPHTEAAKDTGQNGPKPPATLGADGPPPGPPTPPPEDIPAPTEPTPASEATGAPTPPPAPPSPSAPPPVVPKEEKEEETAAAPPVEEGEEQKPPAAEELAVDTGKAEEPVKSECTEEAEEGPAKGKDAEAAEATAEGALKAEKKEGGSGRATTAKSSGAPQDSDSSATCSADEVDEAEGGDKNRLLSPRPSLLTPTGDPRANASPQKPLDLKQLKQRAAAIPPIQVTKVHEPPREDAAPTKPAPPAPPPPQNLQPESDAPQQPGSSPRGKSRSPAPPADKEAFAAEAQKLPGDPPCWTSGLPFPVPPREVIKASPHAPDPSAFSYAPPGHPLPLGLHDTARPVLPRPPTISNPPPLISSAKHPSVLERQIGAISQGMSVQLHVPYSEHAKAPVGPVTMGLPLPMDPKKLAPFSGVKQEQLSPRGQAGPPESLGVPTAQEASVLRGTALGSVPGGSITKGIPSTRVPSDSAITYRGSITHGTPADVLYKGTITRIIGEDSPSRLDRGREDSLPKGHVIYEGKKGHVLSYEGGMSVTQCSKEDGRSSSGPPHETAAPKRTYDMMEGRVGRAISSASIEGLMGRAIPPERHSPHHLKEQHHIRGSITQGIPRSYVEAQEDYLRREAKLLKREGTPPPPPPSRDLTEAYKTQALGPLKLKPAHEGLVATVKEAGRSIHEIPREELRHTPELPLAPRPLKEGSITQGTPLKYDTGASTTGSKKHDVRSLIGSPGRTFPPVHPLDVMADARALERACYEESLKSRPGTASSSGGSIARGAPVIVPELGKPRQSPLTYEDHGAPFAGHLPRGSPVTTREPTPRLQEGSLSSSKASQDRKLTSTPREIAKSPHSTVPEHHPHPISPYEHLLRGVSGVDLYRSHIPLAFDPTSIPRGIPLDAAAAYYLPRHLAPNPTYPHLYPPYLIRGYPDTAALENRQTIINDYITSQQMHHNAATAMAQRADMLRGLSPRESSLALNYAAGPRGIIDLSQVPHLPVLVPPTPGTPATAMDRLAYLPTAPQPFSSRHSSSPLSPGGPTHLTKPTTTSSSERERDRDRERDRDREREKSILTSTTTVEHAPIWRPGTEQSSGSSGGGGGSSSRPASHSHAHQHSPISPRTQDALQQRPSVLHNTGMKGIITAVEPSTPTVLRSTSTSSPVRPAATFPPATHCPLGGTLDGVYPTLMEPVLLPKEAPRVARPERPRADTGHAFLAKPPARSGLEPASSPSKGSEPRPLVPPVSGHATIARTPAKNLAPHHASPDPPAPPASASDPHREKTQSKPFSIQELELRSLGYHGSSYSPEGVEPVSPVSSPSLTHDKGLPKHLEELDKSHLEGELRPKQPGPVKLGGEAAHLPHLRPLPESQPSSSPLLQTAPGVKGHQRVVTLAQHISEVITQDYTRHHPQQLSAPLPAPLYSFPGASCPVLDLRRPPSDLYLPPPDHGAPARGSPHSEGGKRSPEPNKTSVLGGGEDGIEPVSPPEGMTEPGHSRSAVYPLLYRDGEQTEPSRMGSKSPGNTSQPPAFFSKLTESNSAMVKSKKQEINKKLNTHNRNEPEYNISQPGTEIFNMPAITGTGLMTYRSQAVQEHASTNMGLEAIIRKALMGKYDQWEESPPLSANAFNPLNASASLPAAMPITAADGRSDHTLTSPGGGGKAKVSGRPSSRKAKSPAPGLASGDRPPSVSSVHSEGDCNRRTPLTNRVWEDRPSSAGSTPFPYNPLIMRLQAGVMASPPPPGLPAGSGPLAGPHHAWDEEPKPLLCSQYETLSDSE
Stromelysin-1, sequence (P08254 whole entry): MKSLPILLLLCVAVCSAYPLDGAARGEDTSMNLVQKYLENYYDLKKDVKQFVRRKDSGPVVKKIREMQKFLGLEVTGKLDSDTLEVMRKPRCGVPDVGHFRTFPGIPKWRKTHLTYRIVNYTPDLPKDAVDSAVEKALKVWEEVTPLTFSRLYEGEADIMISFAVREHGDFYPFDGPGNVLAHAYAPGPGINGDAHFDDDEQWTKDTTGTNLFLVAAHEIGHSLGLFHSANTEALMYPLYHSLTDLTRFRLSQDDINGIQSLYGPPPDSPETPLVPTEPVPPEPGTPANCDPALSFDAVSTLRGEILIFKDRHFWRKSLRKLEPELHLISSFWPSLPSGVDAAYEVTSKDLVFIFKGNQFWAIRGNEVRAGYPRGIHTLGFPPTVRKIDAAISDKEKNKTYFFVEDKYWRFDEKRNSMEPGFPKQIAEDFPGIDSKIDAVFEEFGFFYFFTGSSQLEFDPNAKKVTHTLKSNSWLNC

Structure (SMILES): [N-]=[N+]=NCc1cc(N=[N+]=[N-])cc(C(=O)Nc2ccc(Cn3cc(NC(=O)CCCCCCC(=O)NO)cn3)cc2)c1
IC50 (Histone deacetylase 8): 0.487 µM | IC50 [1]: 0.432 µM

Structure (SMILES): O=C(CCCCCCC(=O)Nc1ccccc1)NO
Activity (HepG2 [13]): Active | Activity (HepG2 [14]): inactive | Activity (HepG2 [15]): inactive | Activity (HepG2 [16]): Active

Structure (SMILES): CNC(=O)[C@H](Cc1c[nH]c2ccccc12)NC(=O)[C@@H](CC(=O)NO)CC(C)C [ILOMASTAT]
IC50 [17]: 0.00041 µM | IC50 (Stromelysin-1): 0.00762 µM

Structure (SMILES): CC(C)(C)OC(=O)Nc1ccc(Cn2cc(NC(=O)CCCCCCC(=O)NO)cn2)cc1
IC50 (Histone deacetylase 8): 0.147 µM | IC50 [1]: 0.191 µM

Structure (SMILES): [N-]=[N+]=NCc1cc(COc2ccc(NC(=O)CCCCCCC(=O)NO)cc2)cc(N=[N+]=[N-])c1
IC50 [1]: 1.48 µM

Continued by falling IC50 [1], values first:

IC50 (Histone deacetylase 8): 0.707 µM | IC50 [1]: 0.073 µM | inhibition [18]: Active | inhibition [19]: Active
Structure (SMILES): [N-]=[N+]=Nc1ccc(-c2cc(C(=O)NCCCCCCC(=O)NO)no2)cc1

IC50 (Histone deacetylase 8): 0.082 µM | IC50 [1]: 0.059 µM
Structure (SMILES): O=C(CCCCCCC(=O)Nc1cnn(Cc2ccc([N+](=O)[O-])cc2)c1)NO

EC50 (HepG2 [3]): 5.5 µM | EC50 (HeLa [4]): 5.5 µM | EC50 (SH-SY5Y [5]): 22.7 µM | EC50 (HeLa [6]): 46.6 µM | EC50 (SH-SY5Y [7]): 23.2 µM | EC50 (SH-SY5Y [8]): > 50 µM | EC50 (HepG2 [10]): 12.6 µM | EC50 (HeLa [11]): 10.6 µM | IC50 (Histone deacetylase 8): 0.076 µM | IC50 [1]: 0.044 µM | EC50 (HepG2 [12]): > 50 µM
Structure (SMILES): O=C(CCCCCCC(=O)Nc1cnn(Cc2ccccc2)c1)NO
Activity (SH-SY5Y [2]): inactive | Activity (SH-SY5Y [9]): Non-toxic

EC50 (HepG2 [3]): 5.9 µM | EC50 (HeLa [4]): 4.6 µM | EC50 (SH-SY5Y [5]): 23.6 µM | EC50 (HeLa [6]): 38.3 µM | EC50 (SH-SY5Y [7]): 23.1 µM | EC50 (SH-SY5Y [8]): > 50 µM | EC50 (HepG2 [10]): 12.7 µM | EC50 (HeLa [11]): 9.9 µM | IC50 (Histone deacetylase 8): 0.028 µM | IC50 [1]: 0.022 µM | EC50 (HepG2 [12]): > 50 µM
Structure (SMILES): [N-]=[N+]=Nc1ccc(Cn2cc(NC(=O)CCCCCCC(=O)NO)cn2)cc1
Activity (SH-SY5Y [2]): inactive | Activity (SH-SY5Y [9]): Non-toxic
